{"data": "Assay results from different studies", "matrix": "plasma", "note": "Protocols differ between the studies behind these lines."}
{"SMILES": "C=CC(=O)NC1CCN(c2ncc3ncnc(Nc4ccc(Oc5ccc6c(c5)ncn6C)c(C)c4)c3n2)CC1", "system": "male human", "conditions": "intravenous, 100 µg, single dose, healthy volunteers", "Cmax": "0.583 nM"}
{"SMILES": "COc1ccc(-c2c(Nc3ccccn3)[nH]c3c(C4=CCCCC4)c(-c4ccccc4)nn3c2=O)cc1", "system": "human", "conditions": "oral, 200 mg once daily, multiple doses, patients", "Cmax": "5720 ng/mL"}
{"SMILES": "COc1ccc(F)cc1C(=O)NCc1ccc(-c2nn([C@@H](C)C(F)(F)F)c(N)c2C(N)=O)cc1", "system": "male human", "conditions": "oral, 200 mg, single dose", "Cmax": "4490 ng/mL"}
{"SMILES": "COc1ccc2c(c1)CN(C(=O)CCN1CCC(Cc3ccccc3)CC1)CC[S@@+]2[O-]", "system": "male human", "conditions": "intravenous, 0.6 mg/kg, healthy volunteers", "Cmax": "1310 ng/mL"}
{"SMILES": "OC[C@H]1O[C@@H](c2cc(Cc3ccc(C4CC4)cc3)c(Cl)c3c2CCO3)[C@H](O)[C@@H](O)[C@@H]1O", "system": "human", "conditions": "oral, 0.3 mg, single dose, fed", "Cmax": "3.74 ng/mL"}
{"SMILES": "CC(=O)N(C)[C@H]1CCN(C(=O)c2cnc3c(c2)C[C@](C)(c2ccc(F)cc2)N3)C1", "system": "male human", "conditions": "oral, 15 mg, multiple doses, once daily, steady state", "Cmax": "333 nM"}
{"SMILES": "O=C(COc1ccc(Cl)cc1)NC12CC(c3nnc([C@H]4C[C@@H](OC(F)(F)F)C4)o3)(C1)C2", "system": "human", "conditions": "oral, 260 mg, multiple doses, once daily, steady state, healthy volunteers", "Cmax": "18600 nM"}
{"SMILES": "Cc1cc(-c2nccc3c2ccn3CC(=O)Nc2ccc(-c3cnccn3)cn2)ccn1", "system": "human", "conditions": "oral, 7 mg, single dose", "Cmax": "57.4 nM"}
{"SMILES": "N#Cc1cccc(-c2ccc3ncc(-c4cc(F)cc(F)c4)c(N4CCC(N)CC4)c3c2)c1O", "system": "male human", "conditions": "oral, 20 mg, single dose", "Cmax": "162 ng/mL"}
{"SMILES": "CC(C)n1c(C2CCNCC2)nc2c([N+](=O)[O-])c(Br)c(Br)cc21", "system": "human", "conditions": "oral, 50 mg, patients", "Cmax": "33.6 ng/mL"}
